Data on 19 molecules can be found in PubChem BioAssay.

Values without a mark were called inactive. Results filed as inconclusive are left out. Active and inactive are the calls of the source.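 The calls were made as follows, unless noted: active = RAM network inhibition above 8.4% in each of two replicates, 3 SD over the compound average; inconclusive = above 8.4% inhibition in only one replicate; inactive = 8.4% inhibition or less in each replicate.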

A short description of experiment [1]: OD615 S. cerevisiae growth inhibition, permissive medium, pilot counter-assay, permissive growth control for S. cerevisiae lifespan shortening project (AID 705;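 active = growth inhibition above 25% in both replicates, a cutoff set 3 SD above the mean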). Conditions: OD615, 24 h, at 10 µM, active compounds read high. An outline of the steps: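 Timing: 24 h exposure, 30 °C / Material: Saccharomyces cerevisiae strain carrying genetically modified DeaD replicative-lifespan system / Signal: OD at 615 nm / Compound: 10 µM single dose, 0.25% DMSO / Medium: SC raffinose/galactose permissive medium / Evaluation: reduction in yeast growth (OD615)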

Experiment [2] can be described thus: Restrictive medium S. cerevisiae growth inhibition, OD615, pilot screen of yeast lifespan reduction project, restrictive growth control (AID 706;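 active = growth inhibition above a set limit, 3 SD over mean compound inhibition, in both replicates, cut at about 43% in these data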;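 also: modified DeaD lifespan yeast strain shifted to restrictive glucose medium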). The following applies: OD615, 48 h, at 10 µM, active compounds read high. The method in brief:
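System: Engineered S. cerevisiae DeaD strain | Detection: OD615 | Buffer or medium: CSMM-D glucose medium | Doses: 10 µM compound, 0.25% DMSO | Timing: 4 h pre-growth plus 48 h compound exposure, 30 °C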

A short description of experiment [3]: growth suppression of beta-catenin knockout HCT116, pilot screen, human colon tumor cells (AID 823;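 active = cell viability at or below a set limit in both duplicate runs, the limit being the all-compound median minus 4 SD, cut at about 23% in these data, passing the limit was not always enough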;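 also: 0% = wells killed by 20 µM Hyamine and 100% = untreated DMSO cell wells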). The following applies: CellTiter-Glo, 60 h, at 10 µM, active compounds read low. (In ATP-based viability assays light output follows the ATP content of the culture.)
Experiment [4] in a line: growth suppression of PTEN-deleted HCT116, pilot screen, cell-based, HCT116 clonal line, CellTiter-Glo (AID 824;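 active = viability at or below 27.92% in each of two runs, the all-compound median minus 4 SD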;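 also: 0% = 20 µM Hyamine control and 100% = vehicle cell control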). The following applies: 60 h, at 10 µM, active compounds read low.
The nature of experiment [5]: inhibitors of the yeast RAM network, pilot screen, dse1pr::URA3 reporter, 5-FOA selection (AID 869;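 active = inhibition over a set limit, the all-compound mean plus 3 SD, in both replicate runs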;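 also: 0% = DMSO wells with no growth and 100% = 10 µM 1-NA-PP1 with full growth; RAM network block rescues cells from 5-FOA so hits raise OD615 growth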). Conditions: S. cerevisiae dse1pr::URA3 5-FOA growth, OD615, 2 d; at 10 µM; active compounds read high; strain carries analog-sensitive mutant Cbk1 kinase.
Experiment [6] can be described thus: RAM signaling pathway blockade in yeast – S. cerevisiae, Pdr1DBD-CYC8 efflux-inhibited sensitized strain, primary screen (AID 1298).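 Also: 0% = DMSO untreated cells without growth and 100% = 10 µM 1-NA-PP1 full growth; higher means more yeast growth rescued from 5-FOA killing.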 Conditions: S. cerevisiae cbk1-as DSE1-URA3 strain, 5-FOA growth OD615, 2 d; at 50 µM; active compounds read high.
The nature of experiment [7]: viability gain of MRP-1-high H69AR cells under doxorubicin, pilot screen, MRP-1 activator project, CellTiter-Glo, duplicate (AID 807;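 active = viability increase at or above a cutoff of the median across tested compounds plus 3 SD, cut at about 8.5% in these data, passing the limit was not always enough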;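 also: compound pretreatment 18-22 h then 72 h combined with doxorubicin; 0% = doxorubicin alone and 100% = vehicle without doxorubicin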). The following applies: H69AR viability with doxorubicin, CellTiter-Glo luminescence; at 10 µM; active compounds read high.

In general, viability refers to a read-out of living cells in per cent, often relative to untreated cells. The term inhibition denotes the change of the read-out against control, counted positive when it falls. With `COc1ccccc1C1CC(c2ccc(Cl)cc2Cl)Nc2nc(N)nn21` (stereo not drawn), the growth inhibition in experiment [1] was -5.97%; in experiment [2], 25.2%. Further, the values for the viability in experiment [3] and in experiment [4] were 86.1% and 85%, respectively. For the same molecule, the inhibition in experiment [5] was 1.62%. The RAM network inhibition in experiment [6] is 7.09%.

Regarding `Cc1ccc(Cl)cc1N1CCN(C(=O)c2cc3c(=O)n(C)c4ccccc4c3n2C)CC1`, the growth inhibition is -2.52% in experiment [1] and 9.03% in experiment [2]. The viability in experiment [3] was 20.4% (active); in experiment [4], 23.5% (active). The inhibition in experiment [5] was 1.74%. The RAM network inhibition in experiment [6] was 2.44%.

Regarding `O=C1C=C(O)CC(c2ccc(Cl)cc2)C1` (stereo not drawn), the growth inhibition is -2.77% in experiment [1] and 0.79% in experiment [2]. The viability in experiment [4] was 103%. Moreover, in experiment [5], the inhibition is -0.37%. The RAM network inhibition in experiment [6] was 8.23%.

Regarding `CCOC(=O)/C=C1\SCC(=O)N1CCOc1cccc(Br)c1`, the growth inhibition was -18.6% in experiment [1] and -29.1% in experiment [2]. For the same molecule, the viability in experiment [3] was 85.5%; in experiment [4], 80.4%. Besides, the inhibition in experiment [5] is 2.75%. The RAM network inhibition in experiment [6] is 3.37%.

As to `CCOCCn1c(-c2ccc(OC)cc2)nc2ccccc21`, the growth inhibition in experiment [1] was -16.9%; in experiment [2], -10.7%. Besides, the viability was 93.6% in experiment [3] and 82.8% in experiment [4]. For the same molecule, in experiment [5], the inhibition was 1.63%. Also, the RAM network inhibition in experiment [6] is 5.07%.

Take `COc1ccc(Br)cc1C1CC(=O)N2CN(C)CSC2=C1C#N` (stereo not drawn): the growth inhibition in experiment [1] was 4.76%. Besides, the viability increase in experiment [7] is -4.75%. The viability in experiment [3] is 81.6%; in experiment [4], 78.3%. For the same molecule, the inhibition in experiment [5] is 0.03%. Moreover, in experiment [6], the RAM network inhibition is 1.82%.

Turning to `O=C(CSCc1ccc(Cl)cc1)NCC1CCCO1` (stereo not drawn), the growth inhibition was -7.79% in experiment [1] and -2.08% in experiment [2]. Moreover, the figures for the viability in experiment [3] and in experiment [4] were 102% and 101%, respectively. The inhibition in experiment [5] is 1.34%. Also, the RAM network inhibition in experiment [6] was 3.99%.

Take `Oc1c(C(c2cccs2)N2CCN(c3cccc(Cl)c3)CC2)sc2ncnn12` (stereo not drawn): the results for the growth inhibition in experiment [1] and in experiment [2] were -8.2% and 5.16%, respectively. The viability is 88.1% in experiment [3] and 90.5% in experiment [4]. Besides, the inhibition in experiment [5] was 1.94%. The RAM network inhibition in experiment [6] was 3.42%.

With `COc1ccccc1C(=O)Nc1cc(-c2nn3c(C)nnc3s2)ccc1C`, in experiment [1], the growth inhibition was 12.8%. Besides, the viability increase in experiment [7] was -3.73%. In addition, the viability in experiment [3] is 114%; in experiment [4], 97.8%. For the same molecule, the inhibition in experiment [5] is 1.22%. Further, in experiment [6], the RAM network inhibition is 4.87%.

On to `Cc1noc(/C=C/N(C)C)c1S(=O)(=O)N1CCCC(C(=O)NCc2ccco2)C1` (stereo not drawn), for which the growth inhibition in experiment [1] was 4.93%; in experiment [2], -2.94%. The values for the viability in experiment [3] and in experiment [4] were 97.6% and 92.1%, respectively. Besides, the inhibition in experiment [5] is 0.86%. Further, in experiment [6], the RAM network inhibition was 4.7%.

`Brc1ccc(CSc2ncn[nH]2)cc1`: the results for the growth inhibition in experiment [1] and in experiment [2] were -0.435% and 12.1%, respectively. Besides, the viability in experiment [3] and in experiment [4] was 95.3% in each case. The inhibition in experiment [5] is 0.94%. Moreover, the RAM network inhibition in experiment [6] was 0.27%.

As for `COc1cc(C(c2sc3ncnn3c2O)N2CCN(c3ccccc3F)CC2)cc(OC)c1OC` (stereo not drawn), the growth inhibition in experiment [1] is 1.67%; in experiment [2], -0.84%. Besides, the viability in experiment [3] was 103%; in experiment [4], 105%. The inhibition in experiment [5] was 2.5%. Besides, the RAM network inhibition in experiment [6] was 5.34%.

As to `CCN(CC)C1CC(=O)N(c2cccc(C)c2)C1=O` (stereo not drawn), in experiment [1], the growth inhibition was 20%. For the same molecule, in experiment [7], the viability increase was -1.11%. Also, the values for the viability in experiment [3] and in experiment [4] were 105% and 101%, respectively. The inhibition in experiment [5] was 2.06%. Also, in experiment [6], the RAM network inhibition was -0.69%.

`Cn1c(=O)[nH]c(=O)c2c1nc(SCC(=O)Nc1ccccc1)n2Cc1ccccc1`: the figures for the growth inhibition in experiment [1] and in experiment [2] were -4.58% and 0.385%, respectively. Also, the viability in experiment [3] is 92%; in experiment [4] it was 94.6%. The inhibition in experiment [5] is 0.935%. For the same molecule, in experiment [6], the RAM network inhibition was 2.08%.

Consider `COc1ccc(NC(=O)CSc2nnc(Cn3c(=O)sc4ccccc43)n2C)c(OC)c1`, for which, in experiment [1], the growth inhibition is 2.11%. The viability increase in experiment [7] is -4.82%. Further, the viability in experiment [3] was 101%; in experiment [4], 92.7%. The inhibition in experiment [5] was -0.285%. Also, the RAM network inhibition in experiment [6] was 1.01%.

As for `O=C(CSc1nnc(Cn2c(=O)sc3ccccc32)n1CCc1ccccc1)N1CCCC1`, the growth inhibition in experiment [1] was 2.63%. For the same molecule, the viability increase in experiment [7] was -3.62%. Also, the results for the viability in experiment [3] and in experiment [4] were 97.9% and 94.9%, respectively. Besides, the inhibition in experiment [5] was 2.82%. In experiment [6], the RAM network inhibition was 7.13%.

Consider `Cc1noc(/C=C/N(C)C)c1S(=O)(=O)N1CCCC(C(=O)NC2CCCCC2C)C1` (stereo not drawn), for which the growth inhibition in experiment [1] is -2.76%; in experiment [2] it was -6.36%. For the same molecule, the figures for the viability in experiment [3] and in experiment [4] were 87.1% and 83.2%, respectively. The inhibition in experiment [5] is 1.89%. Besides, the RAM network inhibition in experiment [6] was 7.7%.

With `CCN1CCN(C(=O)C(NS(=O)(=O)c2ccc3nc(C)sc3c2)C(C)C)CC1` (stereo not drawn), the growth inhibition in experiment [1] was -15.9%. Further, the viability increase in experiment [7] is -0.67%. The figures for the viability in experiment [3] and in experiment [4] were 99.4% and 95.2%, respectively. Also, the inhibition in experiment [5] was 0.845%. The RAM network inhibition in experiment [6] was -0.04%.

As for `O=C(Nc1nc2c(s1)CCCC2)c1ccc2ncsc2c1`, the growth inhibition in experiment [1] was 14.5%. Besides, the viability increase in experiment [7] is -2.76%. The viability in experiment [3] is 68.4%; in experiment [4], 76.7%. The inhibition in experiment [5] is -0.135%. In experiment [6], the RAM network inhibition is 0.27%.
